Experimental data reported in ChEMBL document CHEMBL3085677, “Novel coumarin-3-carboxamides bearing N-benzylpiperidine moiety as potent acetylcholinesterase inhibitors” (Eur J Med Chem, 2013).
Activity calls are given as the source filed them. The calls are words filed in the database; no cut-off is given here.

Assays:
[1] = target: Acetylcholinesterase (Electrophorus electricus) (UniProt O42275); assay: Mixed-type inhibition of electric eel AChE using acetylcholine as substrate by Lineweaver-Burk plot method
Summary of the method: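 Kinetics used eel AChE with inhibitor fixed at 0.357, 3.57 or 11.9 nM. Initial velocities were measured across several acetylthiocholine concentrations. Reciprocal velocity (1/v) was plotted against 1/[ATCh] (double-reciprocal plot).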

[2] = target: Acetylcholinesterase (Electrophorus electricus) (UniProt O42275); assay: Ratio of donepezil IC50 to compound IC50 for electric eel AChE using acetylcholine as substrate preincubated for 15 mins prior to substrate addition by Ellman's method
[3] = Cytotoxicity against rat PC12 cells at 1 to 100 uM after 24 hrs by MTT assay; format: cell-based; settings: pc-12, 24 h
PC-12 = assay: Protection against H2O2-induced cell death in rat PC12 cells pretreated at 1 to 100 uM for 3 hrs before H2O2 challenge using DAPI staining method; format: functional, cell-based
Summary of the method: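 Rat PC12 cells grown in RPMI 1640 with 10% FCS and penicillin/streptomycin, plated at 10^4 cells/well. Held 2 days serum-free, then given NGF 50 ng/ml for 5 days until neurites formed. Pretreated 3 h at three compound levels before H2O2 challenge. Apoptosis judged by DAPI added to live cells for 20 min. Viability read by MTT after 24 h.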

[4] = Selectivity index, ratio of IC50 for equine serum BChE to IC50 for electric eel AChE
Summary of the method: (§1)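 Ellman-type assay at 25 °C with eel AChE (Type V-S) or equine serum BuChE, added as a 2.5 unit/mL enzyme solution. Medium was 0.1 M phosphate buffer pH 8.0 with DTNB added from a 0.01 M solution. Inhibitor was preincubated 15 min before acetylthiocholine or butyrylthiocholine iodide. ΔA412 was read over 6 min, corrected against a non-enzymatic blank. Five concentrations in triplicate gave 20–80% inhibition. IC50 came graphically from log-concentration curves, mean of three experiments; SI = IC50 BuChE/IC50 AChE.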

Cholinesterase = Cholinesterase (Equus caballus, UniProt P81908); assay: Inhibition of equine serum BChE using butyrylthiocholine iodide as substrate preincubated for 15 mins prior to substrate addition by Ellman's method; summary of the method: as §1
Acetylcholinesterase = Acetylcholinesterase (Electrophorus electricus, UniProt O42275); assay: Inhibition of electric eel AChE using acetylcholine as substrate preincubated for 15 mins prior to substrate addition by Ellman's method
Sequence of Acetylcholinesterase (O42275 whole entry): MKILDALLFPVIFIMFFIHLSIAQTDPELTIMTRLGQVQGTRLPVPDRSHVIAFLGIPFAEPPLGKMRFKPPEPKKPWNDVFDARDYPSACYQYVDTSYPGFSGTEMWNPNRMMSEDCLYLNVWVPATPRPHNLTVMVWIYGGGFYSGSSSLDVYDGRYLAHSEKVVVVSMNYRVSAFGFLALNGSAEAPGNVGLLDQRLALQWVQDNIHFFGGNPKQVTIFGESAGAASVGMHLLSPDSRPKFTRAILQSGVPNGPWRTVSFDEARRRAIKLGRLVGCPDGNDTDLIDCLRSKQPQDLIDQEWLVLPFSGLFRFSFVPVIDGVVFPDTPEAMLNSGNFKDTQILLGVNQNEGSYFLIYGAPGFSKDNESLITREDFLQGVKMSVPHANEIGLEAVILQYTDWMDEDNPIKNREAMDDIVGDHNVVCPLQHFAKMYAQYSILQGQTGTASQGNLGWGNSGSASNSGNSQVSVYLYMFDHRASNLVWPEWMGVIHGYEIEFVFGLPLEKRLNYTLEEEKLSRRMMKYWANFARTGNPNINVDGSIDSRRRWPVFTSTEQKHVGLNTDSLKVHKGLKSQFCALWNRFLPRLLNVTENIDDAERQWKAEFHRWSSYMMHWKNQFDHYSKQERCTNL

Sequence of Cholinesterase (P81908 whole entry): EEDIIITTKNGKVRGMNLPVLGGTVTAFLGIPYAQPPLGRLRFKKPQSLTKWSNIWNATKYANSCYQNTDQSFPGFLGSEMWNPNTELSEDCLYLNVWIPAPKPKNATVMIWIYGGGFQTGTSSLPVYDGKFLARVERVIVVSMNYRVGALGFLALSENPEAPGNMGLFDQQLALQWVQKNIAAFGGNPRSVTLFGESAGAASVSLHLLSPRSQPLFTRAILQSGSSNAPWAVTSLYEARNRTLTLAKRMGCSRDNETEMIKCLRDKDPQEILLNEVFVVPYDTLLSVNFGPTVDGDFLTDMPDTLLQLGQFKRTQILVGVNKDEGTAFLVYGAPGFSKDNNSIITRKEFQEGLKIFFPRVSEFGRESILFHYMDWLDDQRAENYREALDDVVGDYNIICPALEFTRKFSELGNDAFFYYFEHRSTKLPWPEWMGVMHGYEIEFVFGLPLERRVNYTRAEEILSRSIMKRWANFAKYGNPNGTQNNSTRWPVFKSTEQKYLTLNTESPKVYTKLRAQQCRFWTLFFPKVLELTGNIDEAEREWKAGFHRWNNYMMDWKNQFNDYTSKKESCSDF
Sequence of Acetylcholinesterase (Electrophorus electricus) (O42275 24-633 limits assumed): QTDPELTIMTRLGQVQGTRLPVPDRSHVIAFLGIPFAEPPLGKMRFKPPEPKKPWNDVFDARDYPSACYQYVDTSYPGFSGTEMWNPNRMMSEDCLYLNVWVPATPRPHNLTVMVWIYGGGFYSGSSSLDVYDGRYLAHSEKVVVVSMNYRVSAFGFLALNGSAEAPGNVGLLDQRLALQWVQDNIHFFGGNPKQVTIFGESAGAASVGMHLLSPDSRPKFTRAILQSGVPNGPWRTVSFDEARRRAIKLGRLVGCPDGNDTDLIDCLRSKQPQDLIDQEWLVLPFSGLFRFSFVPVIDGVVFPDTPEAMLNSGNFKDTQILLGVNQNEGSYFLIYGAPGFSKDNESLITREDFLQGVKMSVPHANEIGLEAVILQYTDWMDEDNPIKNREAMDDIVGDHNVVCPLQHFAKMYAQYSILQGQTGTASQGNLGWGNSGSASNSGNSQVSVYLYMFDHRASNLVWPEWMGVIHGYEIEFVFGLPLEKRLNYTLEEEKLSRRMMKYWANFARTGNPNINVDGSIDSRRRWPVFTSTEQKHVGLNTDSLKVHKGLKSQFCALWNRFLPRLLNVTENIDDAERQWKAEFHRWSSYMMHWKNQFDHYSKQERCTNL

O=C(NCCC1CCN(Cc2ccccc2)CC1)c1cc2cc([N+](=O)[O-])ccc2oc1=O
inhibition [1]: Active | Ratio IC50 [2]: 46 | Activity [3]: Non-toxic | Activity (PC-12): Active | Ratio IC50 [4]: 26300 | IC50 (Cholinesterase): 7900 nM | IC50 (Acetylcholinesterase): 0.3 nM

O=C(NC1CCN(Cc2ccccc2)CC1)c1cc2ccc(O)cc2oc1=O
Ratio IC50 [4]: 32 | IC50 (Cholinesterase): 55000 nM | IC50 (Acetylcholinesterase): 1700 nM

COc1ccc2cc(C(=O)NC3CCN(Cc4ccccc4)CC3)c(=O)oc2c1
Ratio IC50 [4]: 147 | IC50 (Cholinesterase): 27000 nM | IC50 (Acetylcholinesterase): 183 nM

O=C(NCCC1CCN(Cc2ccccc2)CC1)c1cc2ccccc2oc1=O
Ratio IC50 [4]: 14 | IC50 (Cholinesterase): 371 nM | IC50 (Acetylcholinesterase): 26 nM

O=C(NCCC1CCN(Cc2ccccc2)CC1)c1cc2ccc(O)cc2oc1=O
Ratio IC50 [4]: 321 | IC50 (Cholinesterase): 46000 nM | IC50 (Acetylcholinesterase): 143 nM

COc1cccc2cc(C(=O)NCCC3CCN(Cc4ccccc4)CC3)c(=O)oc12
Ratio IC50 [4]: 9000 | IC50 (Cholinesterase): 18000 nM | IC50 (Acetylcholinesterase): 2 nM

COc1ccc2cc(C(=O)NCCC3CCN(Cc4ccccc4)CC3)c(=O)oc2c1
Activity [3]: Non-toxic | Activity (PC-12): Active | Ratio IC50 [4]: 71 | IC50 (Cholinesterase): 357 nM | IC50 (Acetylcholinesterase): 5 nM

O=C(NC1CCN(Cc2ccccc2)CC1)c1cc2ccccc2oc1=O
Ratio IC50 [4]: 14 | IC50 (Cholinesterase): 17000 nM | IC50 (Acetylcholinesterase): 1200 nM

O=C(NCCC1CCN(Cc2ccccc2)CC1)c1cc2cc(O)ccc2oc1=O
Ratio IC50 [4]: 222 | IC50 (Cholinesterase): 15600 nM | IC50 (Acetylcholinesterase): 70 nM

O=C(NC1CCN(Cc2ccccc2)CC1)c1cc2cc(Br)ccc2oc1=O
Ratio IC50 [4]: 1400 | IC50 (Cholinesterase): 42000 nM | IC50 (Acetylcholinesterase): 30 nM

O=C(NCCC1CCN(Cc2ccccc2)CC1)c1cc2cc(Br)ccc2oc1=O
Activity [3]: Non-toxic | Activity (PC-12): Active | Ratio IC50 [4]: 210 | IC50 (Cholinesterase): 420 nM | IC50 (Acetylcholinesterase): 2 nM

COc1cccc2cc(C(=O)NC3CCN(Cc4ccccc4)CC3)c(=O)oc12
Ratio IC50 [4]: 32 | IC50 (Cholinesterase): 20000 nM | IC50 (Acetylcholinesterase): 633 nM

O=C(NC1CCN(Cc2ccccc2)CC1)c1cc2cc([N+](=O)[O-])ccc2oc1=O
Ratio IC50 [4]: 51 | IC50 (Cholinesterase): 22000 nM | IC50 (Acetylcholinesterase): 430 nM
